In ChEMBL document CHEMBL3600305, “Flemingin-Type Prenylated Chalcones from the Sarawak Rainforest Plant Desmodium congestum” (J Nat Prod, 2015) one finds IC50 and MIC data, which are given here for five molecules.

In general, IC50 refers to the point on the concentration scale where inhibition reaches its midpoint. A higher IC50 goes with weaker potency. Broadly, the MIC is the lowest concentration found to suppress growth. Read a low MIC as inhibition by little substance.

Converted amounts (≈) assume the structure as drawn.

One assay deals with HEK293. The experiment in a line: Cytotoxicity against human HEK293 cells after 24 hrs. It counts as cell-based. The note with it: HEK293, 24 h. An outline of the steps: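 HEK293 cells seeded at 3000/well in DMEM with 10% FBS, attached 24 h at 37 °C, 5% CO2. Compounds from 1.28 mg/mL DMSO stock in 1:3 serial dilutions, final DMSO 1%, 24 h exposure. Resazurin 10 μM added for 2 h; fluorescence ex/em 560/590 nm. Four replicates; viability normalised to 1% DMSO and negative controls. Tamoxifen positive control.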

Another assay relates to Streptococcus pneumoniae. Put plainly: Antibacterial activity against multidrug-resistant Streptococcus pneumoniae ATCC 700677 after 24 hrs. The note with it: ATCC 700677, 24 h. The assay is classed as functional. An outline of the steps: (§1)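 Broth microdilution in MHB. Overnight cultures grown at 37 °C with shaking, diluted 40-fold and grown 2−3 h to mid-log, then added at a final 5 × 10^5 CFU/mL. Compounds in 2-fold serial dilution, final 0.015−32 μg/mL, in duplicate. Incubated 24 h at 37 °C. MIC read visually as the lowest concentration with no visible growth. Vancomycin, daptomycin and colistin served as controls.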

For assay [1], the system named is Staphylococcus aureus. Put plainly: Antibacterial activity against methicillin-resistant Staphylococcus aureus ATCC 43300 after 24 hrs. It counts as functional. The note with it: ATCC 43300, 24 h. In short, it runs like this:
as §1

Another assay deals with Enterococcus faecalis. The experiment in a line: Antibacterial activity against Enterococcus faecalis clinical isolate expressing VanA after 24 hrs. It counts as functional. An outline of the steps: as §1
Assay [2] has as its system Staphylococcus aureus. The experiment in a line: Antibacterial activity against methicillin-resistant and glycopeptide-intermediate Staphylococcus aureus NRSA-NRS 1 after 24 hrs. The note with it: NRSA-NRS 1, 24 h. It counts as functional. An outline of the steps:
as §1

For assay [3], the system named is Staphylococcus aureus. Put plainly: Antibacterial activity against glycopeptide-intermediate Staphylococcus aureus NRSA-NRS 17 after 24 hrs. It counts as functional. The note with it: NRSA-NRS 17, 24 h. In short, it runs like this:
(§2)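 Broth microdilution in MHB. Overnight cultures at 37 °C with shaking, diluted 40-fold and grown 2−3 h to mid-log, then added at final 5 × 10^5 CFU/mL. Compounds in 2-fold series, final 0.015−32 μg/mL, in duplicate. Incubated 24 h at 37 °C. MIC read visually as lowest concentration with no visible growth. Vancomycin, daptomycin and colistin as controls.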

For another assay, the system named is Escherichia coli. The experiment in a line: Antibacterial activity against Escherichia coli ATCC 25922 after 24 hrs. The assay is classed as functional. In short, it runs like this:
as §2

The test system of a further assay is Enterococcus faecium. The experiment in a line: Antibacterial activity against multidrug-resistant Enterococcus faecium ATCC 51559 expressing VanA after 24 hrs. It counts as functional. Conditions: ATCC 51559, 24 h. An outline of the steps: as §1

For `COc1cc(C(=O)/C=C/c2cccc(O)c2O)c(O)c2c1OC(C)(CCC=C(C)C)C=C2` (stereo not drawn), in the assay on HEK293, the IC50 stood at 37 µM. Also, the MIC is 32 µg/mL (≈ 73.3 µM) against Streptococcus pneumoniae; 32 µg/mL (≈ 73.3 µM) against Staphylococcus aureus [1]; 16 µg/mL (≈ 36.7 µM) in the assay with Enterococcus faecalis; 32 µg/mL (≈ 73.3 µM) against Staphylococcus aureus [2]; > 32 µg/mL against Staphylococcus aureus [3]; > 32 µg/mL in the assay on Escherichia coli (ATCC 25922, 24 h). Besides, the MIC against Enterococcus faecium turned out to be 32 µg/mL (≈ 73.3 µM).
`COc1cc(C(=O)/C=C/c2cc(O)ccc2O)c(O)c2c1OC(C)(CCC=C(C)C)C=C2` (stereo not drawn): in the assay with HEK293, the IC50 was 21 µM. In addition, the MIC is 32 µg/mL (≈ 73.3 µM) against Streptococcus pneumoniae; 32 µg/mL (≈ 73.3 µM) in the assay on Staphylococcus aureus [1]; 16 µg/mL (≈ 36.7 µM) in the assay with Enterococcus faecalis; 32 µg/mL (≈ 73.3 µM) against Staphylococcus aureus [2]; > 32 µg/mL with Staphylococcus aureus [3]; > 32 µg/mL against Escherichia coli (ATCC 25922, 24 h). The same molecule returned an MIC against Enterococcus faecium of 32 µg/mL (≈ 73.3 µM).
`CN[C@H](CC(C)C)C(=O)N[C@H]1C(=O)N[C@@H](CC(N)=O)C(=O)N[C@H]2C(=O)N[C@H]3C(=O)N[C@H](C(=O)N[C@H](C(=O)O)c4cc(O)cc(O)c4-c4cc3ccc4O)[C@H](O)c3ccc(c(Cl)c3)Oc3cc2cc(c3O[C@@H]2O[C@H](CO)[C@@H](O)[C@H](O)[C@H]2O[C@H]2C[C@](C)(N)[C@H](O)[C@H](C)O2)Oc2ccc(cc2Cl)[C@H]1O` [VANCOMYCIN]: the MIC is 2 µg/mL (≈ 1.38 µM) against Streptococcus pneumoniae; > 32 µg/mL against Enterococcus faecalis; 8 µg/mL (≈ 5.52 µM) in the assay on Staphylococcus aureus [2]; 8 µg/mL (≈ 5.52 µM) against Staphylococcus aureus [3]; > 32 µg/mL in the assay with Enterococcus faecium.
With `CCCCCCCCCC(=O)N[C@@H](Cc1c[nH]c2ccccc12)C(=O)N[C@H](CC(N)=O)C(=O)N[C@@H](CC(=O)O)C(=O)N[C@@H]1C(=O)NCC(=O)N[C@@H](CCCN)C(=O)N[C@@H](CC(=O)O)C(=O)N[C@H](C)C(=O)N[C@@H](CC(=O)O)C(=O)NCC(=O)N[C@H](CO)C(=O)N[C@@H]([C@H](C)CC(=O)O)C(=O)N[C@@H](CC(=O)c2ccccc2N)C(=O)O[C@@H]1C`, the MIC against Streptococcus pneumoniae worked out at 2 µg/mL (≈ 1.23 µM); in the assay with Staphylococcus aureus [1] it was 1.2 µg/mL (≈ 0.74 µM); in the assay on Enterococcus faecalis, 8 µg/mL (≈ 4.94 µM); in the assay with Staphylococcus aureus [2], 16 µg/mL (≈ 9.87 µM); in the assay with Staphylococcus aureus [3] it was 8 µg/mL (≈ 4.94 µM); with Enterococcus faecium, 16 µg/mL (≈ 9.87 µM).
In turn, COLISTIN came in with an MIC against Escherichia coli of 0.25 µg/mL.
